Platelet DG rel – platelet dense granule release activity; human platelet-rich plasma, SFLLRN dense granule ATP release, luminescence; inhibition, %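 (compounds screened at 7.5 µM in platelet-rich plasma)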; hit rate 0.22% among 300,000; AID 1663;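 active means mean replicate score, as percent of positive control, at or above 50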
Rce1 inhib – yeast Ras-converting enzyme inhibition; Q03530; yeast membranes, quenched prenylated peptide cleavage fluorescence; calls only; hit rate 0.27% among 290,000;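 active means fall in fluorescence gain of 50% or more versus controls, with final raw signal at or below 3038400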;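 further: plate controls were neutral control wells for no effect and wells lacking membranes for full effect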
Target sequence (Q03530 whole entry, looked up): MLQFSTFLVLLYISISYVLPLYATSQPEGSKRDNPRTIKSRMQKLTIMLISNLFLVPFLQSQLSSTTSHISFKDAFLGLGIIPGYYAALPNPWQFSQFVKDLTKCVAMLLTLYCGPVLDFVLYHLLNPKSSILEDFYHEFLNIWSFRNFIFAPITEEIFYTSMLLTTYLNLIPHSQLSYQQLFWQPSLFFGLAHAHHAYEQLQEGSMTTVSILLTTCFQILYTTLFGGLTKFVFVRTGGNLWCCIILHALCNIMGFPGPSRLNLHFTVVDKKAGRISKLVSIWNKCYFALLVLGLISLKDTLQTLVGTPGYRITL
TAAR1 ag – agonists of human TAAR1; Q96RJ0; CHO RD-HGA16 TAAR1, Fluo-8 calcium fluorescence; vehicle wells 0%, saturating PEA agonist 100%; activation, % at 3 µM; hit rate 0.99% among 360,000;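 active means activation above the mean activation of all test compounds in the run plus 3 SD, cut at about 38% in these data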
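Assay system – CHO-derived RD-HGA16 cells with stable Gα16 and human TAAR1 · Compound dosing – one-point dosing at 3 µM (nominal) · Incubation – 17-24 h seeding, 75 min 37 °C dye, 30 min RT · Measured by – kinetic Fluo-8 calcium fluorescence · Control set – DMSO vehicle as 0%, PEA at EC100 as 100% · Repeats – single well for each compound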
VLA-4 inh – inhibition in a human VLA-4 binding assay; P13612; VLA-4 expressing cells, ligand binding flow cytometry; inhibition, % (about 7 µM as worked out from the volumes in the protocol); hit rate 0.2% among 330,000; AID 2557; in the data active means inhibition above about 50%
TAAR1 antagonist – antagonists of human TAAR1 | Q96RJ0 | CHO RD-HGA16 TAAR1, Fluo-8 calcium fluorescence, antagonist | inhibition, % at 3 µM | hit rate 1.5% among 360,000;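 active means inhibition above a per-plate cutoff, the mean inhibition of test compounds on that plate plus 3 SD, cut at about 49% in these data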;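 further: 0% = DMSO plus EC80 beta-PEA response and 100% = DMSO alone without agonist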
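Material: RD-HGA16 CHO cells with stable hTAAR1 and Gα16; Dosing: single nominal final test compound concentration of 3 µM; Schedule: seeding 17-24 h prior, 75-min 37 °C, 30-min RT dye loading; Detection: kinetic Fluo-8 calcium fluorescence measurement; Measure: % inhibition from peak post-agonist over basal fluorescence ratio; Benchmarks: vehicle and agonist controls.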
Active calls of the source: *. This is a sample that favours compounds with a hit; in the whole collection about 2.6% have one here.

Screening NS(=O)(=O)c1ccc(CCNc2ccnc3cc(Cl)ccc23)cc1 returned Platelet DG rel -6, Rce1 inhib inactive, TAAR1 ag -2, VLA-4 inh 5 and TAAR1 antagonist 5.
Screening Cc1ccccc1NC(=O)Cc1nc(COC(=O)CCOc2ccccc2)cs1 returned Platelet DG rel 0, Rce1 inhib inactive, TAAR1 ag -1, VLA-4 inh 13 and TAAR1 antagonist -3.
`O=CNc1cc(-c2ccsc2)cn2c(-c3ccccc3)cnc12` gave TAAR1 ag 8 and TAAR1 antagonist 60*.
Screening CC(C)Oc1ccc(F)cc1-c1cc(C(=O)Nc2ccccc2)[nH]n1 returned TAAR1 ag 4 and TAAR1 antagonist 50*.
C=CCOc1ccc(-c2n[nH]c(=S)o2)cc1 was read as Rce1 inhib active, TAAR1 ag 0, VLA-4 inh -15 and TAAR1 antagonist 2.
CCOC(=O)c1c(NC(=O)c2cccc(N3C(=O)CCC3=O)c2)sc(C)c1C was read as Platelet DG rel 2, Rce1 inhib active, TAAR1 ag 9, VLA-4 inh 18 and TAAR1 antagonist 13.
For Cc1noc(C)c1COc1ccccc1C(=O)N1CCN(S(=O)(=O)c2ccc(C(C)C)cc2)CC1 the results were TAAR1 ag 2 and TAAR1 antagonist -26.
Cc1cc(Br)ccc1NC(=O)CN(C)C(=O)C1CCN(c2ncnc3sc(C)c(C)c23)CC1 was read as TAAR1 ag 12 and TAAR1 antagonist 57*.
Screening O=C(Nc1ccc(-c2csc(Nc3ccccc3)n2)cc1)c1cccc(C(F)(F)F)c1 returned Platelet DG rel 3, Rce1 inhib inactive, TAAR1 ag 5, VLA-4 inh -5 and TAAR1 antagonist 52*.
`Cc1ccc(OCCCN2CCC(C(O)(c3ccccc3)c3ccccc3)CC2)cc1` gave TAAR1 ag 31 and TAAR1 antagonist 13.
For CC(C)C[C@@H](CN(C)N=O)N(C[C@H](Cc1ccccc1)N(CCc1ccccc1)N=O)N=O the results were Platelet DG rel 2, Rce1 inhib inactive, TAAR1 ag 28, VLA-4 inh 5 and TAAR1 antagonist 43.
Screening COc1ccc(-c2cc3nc(C)n(N)c(=O)c3s2)cc1 returned Platelet DG rel 87*, Rce1 inhib inactive, TAAR1 ag 0, VLA-4 inh 1 and TAAR1 antagonist -13.
CC1(NC(=O)Cc2ccc(S(=O)(=O)N3CCOCC3)s2)CCS(=O)(=O)C1 (centres undefined) was read as Platelet DG rel 7, Rce1 inhib inactive, TAAR1 ag 1, VLA-4 inh 30 and TAAR1 antagonist -2.
`CCN(CC(=O)Nc1ccc(NC(C)=O)cc1)C(=O)c1c(C)nn(-c2ccc(F)cc2)c1Cl` gave TAAR1 ag 15, VLA-4 inh -2 and TAAR1 antagonist 54*.
Screening CC(C)CCC1(CCO)C(=O)N=C(N)NC1=O (centres undefined) returned TAAR1 ag 1 and TAAR1 antagonist -14.
`CC(NC(=O)CCc1nc2cc(S(=O)(=O)N3CCOCC3)ccc2n1C)c1ccc(S(N)(=O)=O)cc1` (centres undefined) gave Platelet DG rel 55*, Rce1 inhib inactive, TAAR1 ag 5, VLA-4 inh 22 and TAAR1 antagonist -19.
`Fc1ccc(-n2nnnc2-c2cnc(-c3cccs3)nc2C(F)(F)F)cc1` gave Platelet DG rel 1, Rce1 inhib inactive, TAAR1 ag 16, VLA-4 inh -10 and TAAR1 antagonist 79*.
Screening O=C(O)c1ccc(Nc2nc(-c3ccccc3)cs2)cc1 returned Platelet DG rel 2, Rce1 inhib inactive, TAAR1 ag 38*, VLA-4 inh -1 and TAAR1 antagonist 28.
Screening COc1ccc(COc2cc(-c3cccc(OC)c3)nc3ccc(NC(=O)c4ccccc4)cc23)cc1 returned Platelet DG rel 2, Rce1 inhib inactive, TAAR1 ag 8, VLA-4 inh -9 and TAAR1 antagonist 53*.
Screening Cc1ccc2nc(N3CCN(C)CC3)c(C#N)cc2c1 returned Platelet DG rel -1, Rce1 inhib inactive, TAAR1 ag 24, VLA-4 inh 12 and TAAR1 antagonist -1.
Screening Cc1cnn(CCC(=O)NNC(=S)Nc2ccc(F)cc2)c1 returned Platelet DG rel -3, Rce1 inhib inactive, TAAR1 ag 2, VLA-4 inh -17 and TAAR1 antagonist -13.
For O=C(Nc1cc(Cl)cc(Cl)c1)c1coc(=O)c(Br)c1 the results were Platelet DG rel -29, Rce1 inhib active, TAAR1 ag 16, VLA-4 inh 14 and TAAR1 antagonist -4.
Screening CCOC(=O)/C(=C(/C)N)C1CC(=O)NC1=O (centres undefined) returned TAAR1 ag 2 and TAAR1 antagonist -5.
For COc1cc(N=c2ssnc2Cl)cc(OC)c1OC the results were Platelet DG rel 0, Rce1 inhib inactive, TAAR1 ag 42*, VLA-4 inh 3 and TAAR1 antagonist 22.
`Cc1nn(Cc2ccccc2)c(Cl)c1C(=O)OCc1nnc(-c2ccc(Cl)cc2)o1` gave Platelet DG rel -1, Rce1 inhib inactive, TAAR1 ag 9, VLA-4 inh 0 and TAAR1 antagonist 25.
Screening O=C(C1CCN(S(=O)(=O)c2ccc(Cl)s2)CC1)N1CCN(c2ccccc2)CC1 returned TAAR1 ag 0 and TAAR1 antagonist -11.
`CCOC(=O)C1=CCN(S(=O)(=O)c2ccccc2Br)C1c1ccc(F)cc1` (centres undefined) gave TAAR1 ag 0 and TAAR1 antagonist 9.
FC(F)Sc1ccc(NC(=S)NCC2CCCCC2)cc1 was read as Platelet DG rel 1, Rce1 inhib inactive, TAAR1 ag 9, VLA-4 inh 0 and TAAR1 antagonist 50*.
For Cc1cc(C(=O)NNC(=O)/C=C/c2ccc(F)cc2)c(C)o1 the results were Platelet DG rel 8, Rce1 inhib inactive, TAAR1 ag -1, VLA-4 inh -1 and TAAR1 antagonist -12.
O=[N+]([O-])c1c(Nc2cccc(O)c2)cc(Cl)c2nonc12 was read as Platelet DG rel 60*, Rce1 inhib inactive, TAAR1 ag -3, VLA-4 inh 28 and TAAR1 antagonist -3.
`CCOc1ccc(S(=O)(=O)N(CC)CC)cc1NC(=O)c1ccc(N2CCCC2=O)cc1` gave Platelet DG rel -6, Rce1 inhib inactive, TAAR1 ag 3, VLA-4 inh 12 and TAAR1 antagonist -3.
Screening CN(CC(=O)Nc1ccc(Cl)cc1)C(=O)c1cccc(S(=O)(=O)N2CCN(Cc3ccccc3)CC2)c1 returned Platelet DG rel -12, TAAR1 ag 18, VLA-4 inh -16 and TAAR1 antagonist 50*.
Cc1ccccc1OCCn1cnc2cc([N+](=O)[O-])ccc2c1=O was read as Platelet DG rel 0, Rce1 inhib inactive, TAAR1 ag 11, VLA-4 inh 0 and TAAR1 antagonist 49*.
`COc1ccc(C(C(=O)NCc2ccccc2)N(Cc2ccco2)C(=O)c2snc(C(N)=O)c2N)cc1OC` (centres undefined) gave Platelet DG rel 3, Rce1 inhib inactive, TAAR1 ag 18, VLA-4 inh -22 and TAAR1 antagonist 57*.
